Laboratory results reported in ChEMBL document CHEMBL5678806, “NMS-P937, an orally available, specific small-molecule polo-like kinase 1 inhibitor with antitumor activity in solid and hematologic malignancies” (Mol Cancer Ther, 2012).
Activity calls are given as the source filed them. The rule behind the calls is not given here.

Columns and labels:
[1] = test system: NCI-H23; assay: Antiproliferative activity against human NCI-H23 cells assessed as inhibition of cell growth incubated for 72 hrs by cell-titer glo assay; assay type: functional, cell-based; conditions: NCI-H23, 72 h
In short: (§1)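 Cells from ATCC or ECACC, kept in supplier-recommended medium with 1% penicillin-streptomycin at 37°C, 5% CO₂. Seeded at 10,000–30,000/cm² (adherent) or 100,000/mL (nonadherent) in medium with 10% fetal calf serum. Dosed after 24 h in duplicate with serial dilutions. Viable cells read by CellTiter-Glo 72 h later. IC50 from sigmoidal fit. At least two independent experiments.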

[2] = Cmax in male cynomolgus monkey at 5 mg/kg, po by LC-MS analysis; assay type: ADME, organism-based, Macaca fascicularis; conditions: in vivo
[3] = target: Serine/threonine-protein kinase PAK 3 (Homo sapiens) (UniProt O75914); assay: Inhibition of C-terminal 6His-tagged recombinant human full-length PAK3 expressed in baculovirus infected Sf21 cells assessed as residual activity at 1 uM relative to control
Serine/threonine-protein kinase PAK 3 (Homo sapiens), sequence (O75914 whole entry, looked up, the tested form may be a part): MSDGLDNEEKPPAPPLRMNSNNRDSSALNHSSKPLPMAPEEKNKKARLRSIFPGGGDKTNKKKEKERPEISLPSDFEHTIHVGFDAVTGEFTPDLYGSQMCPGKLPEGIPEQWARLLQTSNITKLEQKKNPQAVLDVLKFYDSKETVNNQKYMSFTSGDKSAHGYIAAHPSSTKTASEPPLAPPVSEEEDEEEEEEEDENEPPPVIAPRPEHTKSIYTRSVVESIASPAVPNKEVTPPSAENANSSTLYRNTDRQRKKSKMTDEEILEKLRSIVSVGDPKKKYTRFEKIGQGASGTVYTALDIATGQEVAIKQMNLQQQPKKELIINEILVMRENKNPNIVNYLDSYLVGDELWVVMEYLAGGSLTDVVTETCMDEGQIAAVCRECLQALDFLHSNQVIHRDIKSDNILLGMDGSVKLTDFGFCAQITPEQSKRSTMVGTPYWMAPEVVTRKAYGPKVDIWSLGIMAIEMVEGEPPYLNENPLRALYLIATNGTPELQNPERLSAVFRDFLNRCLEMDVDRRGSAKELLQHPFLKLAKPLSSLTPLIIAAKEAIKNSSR

[4] = target: Homeodomain-interacting protein kinase 2 (Homo sapiens) (UniProt Q9H2X6); assay: Inhibition of N-terminal His6-tagged recombinant human HIPK2 (165 to 564 residues) expressed in baculovirus infected Sf21 cells assessed as residual activity at 1 uM relative to control
Homeodomain-interacting protein kinase 2 (Homo sapiens), sequence (Q9H2X6 whole entry, looked up, the tested form may be a part): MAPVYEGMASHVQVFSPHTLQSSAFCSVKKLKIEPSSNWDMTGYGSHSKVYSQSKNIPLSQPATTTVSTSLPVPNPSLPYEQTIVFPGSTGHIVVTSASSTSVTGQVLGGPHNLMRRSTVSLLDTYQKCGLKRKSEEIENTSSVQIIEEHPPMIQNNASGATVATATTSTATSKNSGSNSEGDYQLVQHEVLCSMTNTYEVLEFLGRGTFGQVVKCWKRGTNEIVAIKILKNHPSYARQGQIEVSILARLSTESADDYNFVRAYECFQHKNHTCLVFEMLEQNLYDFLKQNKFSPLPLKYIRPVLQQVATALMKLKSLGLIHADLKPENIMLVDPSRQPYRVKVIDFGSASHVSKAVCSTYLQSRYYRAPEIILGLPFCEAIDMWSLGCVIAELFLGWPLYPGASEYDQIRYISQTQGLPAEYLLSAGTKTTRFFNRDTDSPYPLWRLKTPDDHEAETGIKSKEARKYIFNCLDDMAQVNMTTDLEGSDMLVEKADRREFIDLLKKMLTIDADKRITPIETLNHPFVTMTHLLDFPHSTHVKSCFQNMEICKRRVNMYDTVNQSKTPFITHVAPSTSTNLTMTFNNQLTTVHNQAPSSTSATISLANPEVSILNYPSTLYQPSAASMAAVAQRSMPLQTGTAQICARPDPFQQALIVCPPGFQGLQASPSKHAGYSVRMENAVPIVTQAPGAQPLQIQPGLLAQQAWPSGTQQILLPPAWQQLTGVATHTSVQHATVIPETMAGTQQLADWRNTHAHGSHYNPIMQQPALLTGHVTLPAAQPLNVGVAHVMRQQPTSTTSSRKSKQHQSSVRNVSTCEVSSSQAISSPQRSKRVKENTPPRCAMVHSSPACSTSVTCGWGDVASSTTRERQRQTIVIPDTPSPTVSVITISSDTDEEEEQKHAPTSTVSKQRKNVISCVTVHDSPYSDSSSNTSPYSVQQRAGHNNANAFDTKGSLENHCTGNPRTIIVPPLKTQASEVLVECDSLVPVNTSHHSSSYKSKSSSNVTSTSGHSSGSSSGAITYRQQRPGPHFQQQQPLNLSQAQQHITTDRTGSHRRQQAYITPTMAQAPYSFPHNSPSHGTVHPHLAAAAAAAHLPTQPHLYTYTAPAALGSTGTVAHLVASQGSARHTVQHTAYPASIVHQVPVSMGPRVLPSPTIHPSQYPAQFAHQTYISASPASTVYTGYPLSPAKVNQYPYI

[5] = test system: NCI-H520; assay: Antiproliferative activity against human NCI-H520 cells assessed as inhibition of cell growth incubated for 72 hrs by cell-titer glo assay; assay type: functional, cell-based; conditions: NCI-H520, 72 h; in short: as §1
[6] = test system: SK-MEL-28; assay: Antiproliferative activity against human SK-MEL-28 cells assessed as inhibition of cell growth incubated for 72 hrs by cell-titer glo assay; assay type: functional, cell-based; conditions: SK-MEL-28, 72 h
[7] = test system: CAKI-1; assay: Antiproliferative activity against human CAKI-1 cells assessed as inhibition of cell growth incubated for 72 hrs by cell-titer glo assay; assay type: functional, cell-based; conditions: CAKI-1, 72 h
In short: (§2)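 Cells seeded 10,000–30,000/cm² (adherent) or 100,000/mL (suspension) in medium with 10% fetal calf serum; after 24 h treated in duplicate with serial dilutions for 72 h. Viable cells read by CellTiter-Glo luminescence; IC50 from sigmoidal fit; at least two independent experiments.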

[8] = Half-life in Beagle dog at 5 mg/kg, po by LC-MS analysis; assay type: ADME, organism-based, Canis lupus familiaris; conditions: in vivo
[9] = Toxicity in nu/nu mouse xenografted with human HCT-116 cells assessed as body weight loss at 45 mg/kg, iv administered for 3 days; assay type: organism-based; conditions: in vivo, 72 h, time 3 day
[10] = test system: A2780; assay: Induction of apoptosis in human A2780 cells assessed as PARP cleavage at 0.02 to 0.2 micromol/L incubated for 24 hrs by Western blotting analysis; assay type: functional, cell-based; conditions: dose 0.02-0.2 µmol/L
[11] = test system: A2780; assay: Induction of cell cycle arrest in human A2780 cells assessed as accumulation of cells in G2/M phase by measuring Histone H3 phosphorylation on Ser10 incubated for 24 hrs by Western blotting analysis; assay type: functional, cell-based; conditions: dose 0.02-0.2 µmol/L
In short: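 A2780 ovarian carcinoma cells treated 24 h with a range of concentrations, with DMSO and nocodazole controls. 20 µg protein extract separated by SDS-PAGE and immunoblotted with chemiluminescent detection. Probed for total and phospho-Thr210 PLK1, phospho-Ser10 histone H3, phospho-Thr199 NPM and phospho-Tyr15 CDK1. Total NPM, tubulin and total CDK1 served as loading controls.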

[12] = test system: CAKI-2; assay: Antiproliferative activity against human CAKI-2 cells assessed as inhibition of cell growth incubated for 72 hrs by cell-titer glo assay; assay type: functional, cell-based; conditions: CAKI-2, 72 h; in short: as §2
[13] = test system: ACHN; assay: Antiproliferative activity against human ACHN cells assessed as inhibition of cell growth incubated for 72 hrs by cell-titer glo assay; assay type: functional, cell-based; in short: as §2
[14] = test system: THP-1; assay: Antiproliferative activity against human THP-1 cells assessed as inhibition of cell growth incubated for 72 hrs by cell-titer glo assay; assay type: functional, cell-based; conditions: THP-1, 72 h
[15] = target: Proto-oncogene tyrosine-protein kinase Src (Homo sapiens) (UniProt P12931); assay: Inhibition of N-Terminal His6-tagged recombinant full-length human c-SRC expressed in Sf21 cells assessed as residual activity at 0.1 uM relative to control
Proto-oncogene tyrosine-protein kinase Src (Homo sapiens), sequence (P12931 2-536 limits assumed): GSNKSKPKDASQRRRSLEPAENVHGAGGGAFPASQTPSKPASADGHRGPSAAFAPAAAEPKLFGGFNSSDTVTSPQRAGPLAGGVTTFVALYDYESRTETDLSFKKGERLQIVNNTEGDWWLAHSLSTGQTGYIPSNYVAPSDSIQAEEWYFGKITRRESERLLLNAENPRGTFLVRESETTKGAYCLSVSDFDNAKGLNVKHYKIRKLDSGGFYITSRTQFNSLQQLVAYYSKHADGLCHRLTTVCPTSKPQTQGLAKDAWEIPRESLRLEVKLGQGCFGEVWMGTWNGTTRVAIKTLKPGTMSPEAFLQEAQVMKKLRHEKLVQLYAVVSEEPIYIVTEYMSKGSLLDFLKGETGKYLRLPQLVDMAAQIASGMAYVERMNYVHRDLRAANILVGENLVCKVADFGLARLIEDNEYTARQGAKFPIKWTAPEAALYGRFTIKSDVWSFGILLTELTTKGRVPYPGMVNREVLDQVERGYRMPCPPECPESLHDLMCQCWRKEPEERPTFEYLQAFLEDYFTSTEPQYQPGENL

[16] = Cmax in Beagle dog at 5 mg/kg, iv by LC-MS analysis; assay type: ADME, organism-based, Canis lupus familiaris; conditions: in vivo
[17] = Antiproliferative activity against human GM03798 cells assessed as inhibition of cell growth incubated for 72 hrs by cell-titer glo assay; assay type: functional, cell-based; conditions: GM03798, 72 h; in short: as §2
[18] = target: Casein kinase I isoform gamma-3 (Homo sapiens) (UniProt Q9Y6M4); assay: Inhibition of N-terminal 6His-tagged recombinant human CK1gamma3 (1 to 330 residues) expressed in baculovirus infected Sf21 cells assessed as residual activity at 1 uM relative to control
Casein kinase I isoform gamma-3 (Homo sapiens), sequence (Q9Y6M4 whole entry, looked up, the tested form may be a part, canonical isoform): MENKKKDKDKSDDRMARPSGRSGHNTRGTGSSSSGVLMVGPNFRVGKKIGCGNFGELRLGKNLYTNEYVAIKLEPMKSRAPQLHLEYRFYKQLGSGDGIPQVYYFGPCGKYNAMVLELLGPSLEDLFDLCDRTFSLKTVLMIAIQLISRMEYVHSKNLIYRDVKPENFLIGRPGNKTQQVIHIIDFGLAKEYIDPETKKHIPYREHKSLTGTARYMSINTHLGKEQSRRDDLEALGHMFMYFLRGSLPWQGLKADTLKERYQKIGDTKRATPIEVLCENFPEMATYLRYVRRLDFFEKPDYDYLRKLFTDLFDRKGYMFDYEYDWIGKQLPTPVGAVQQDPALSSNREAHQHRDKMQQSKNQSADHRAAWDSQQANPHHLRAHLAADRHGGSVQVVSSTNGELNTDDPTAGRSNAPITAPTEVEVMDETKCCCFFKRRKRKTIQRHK

[19] = test system: NCI-H1650; assay: Antiproliferative activity against human NCI-H1650 cells assessed as inhibition of cell growth incubated for 72 hrs by cell-titer glo assay; assay type: functional, cell-based; conditions: NCI-H1650, 72 h; in short: as §1
[20] = test system: HeLa; assay: Antiproliferative activity against human HeLa cells assessed as inhibition of cell growth incubated for 72 hrs by cell-titer glo assay; assay type: functional, cell-based
In short: (§3)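 Cells seeded at 10,000–30,000/cm² (adherent) or 100,000/mL (nonadherent) in medium with 10% fetal calf serum; after 24 h, treated in duplicate with serial dilutions for 72 h. Viable cell number read by CellTiter-Glo luminescence; IC50 from sigmoidal fit; at least two independent experiments.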

[21] = test system: COLO-678; assay: Antiproliferative activity against human COLO-678 cells assessed as inhibition of cell growth incubated for 72 hrs by cell-titer glo assay; assay type: functional, cell-based; conditions: COLO-678, 72 h; in short: as §2
[22] = test system: K562; assay: Antiproliferative activity against human K562 cells assessed as inhibition of cell growth incubated for 72 hrs by cell-titer glo assay; assay type: functional, cell-based; conditions: K562, 72 h; in short: as §3
[23] = target: Casein kinase I isoform delta (Homo sapiens) (UniProt P48730); assay: Inhibition of N-terminal GST-tagged recombinant human CK1delta (1 to 294 residues) expressed in E. coli assessed as residual activity at 1 uM relative to control
Casein kinase I isoform delta (Homo sapiens), sequence (P48730 whole entry, looked up, the tested form may be a part, canonical isoform): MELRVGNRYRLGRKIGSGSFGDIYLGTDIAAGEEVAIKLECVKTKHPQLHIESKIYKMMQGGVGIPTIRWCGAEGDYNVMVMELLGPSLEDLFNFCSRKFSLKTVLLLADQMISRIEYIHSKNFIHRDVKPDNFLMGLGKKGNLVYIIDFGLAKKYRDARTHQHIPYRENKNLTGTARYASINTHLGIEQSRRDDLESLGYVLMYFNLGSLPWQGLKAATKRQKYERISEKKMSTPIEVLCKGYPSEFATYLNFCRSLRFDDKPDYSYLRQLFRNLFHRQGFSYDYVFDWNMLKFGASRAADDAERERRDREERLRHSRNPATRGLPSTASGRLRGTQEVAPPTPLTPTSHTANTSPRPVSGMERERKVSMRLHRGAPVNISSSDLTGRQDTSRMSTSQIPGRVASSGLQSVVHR

[24] = target: Dual specificity mitogen-activated protein kinase kinase 7 (Homo sapiens) (UniProt O14733); assay: Inhibition of N-terminal GST-tagged recombinant human MKK7beta (2 to end residues) expressed in E. coli assessed as residual activity at 1 uM relative to control
Dual specificity mitogen-activated protein kinase kinase 7 (Homo sapiens), sequence (O14733 whole entry): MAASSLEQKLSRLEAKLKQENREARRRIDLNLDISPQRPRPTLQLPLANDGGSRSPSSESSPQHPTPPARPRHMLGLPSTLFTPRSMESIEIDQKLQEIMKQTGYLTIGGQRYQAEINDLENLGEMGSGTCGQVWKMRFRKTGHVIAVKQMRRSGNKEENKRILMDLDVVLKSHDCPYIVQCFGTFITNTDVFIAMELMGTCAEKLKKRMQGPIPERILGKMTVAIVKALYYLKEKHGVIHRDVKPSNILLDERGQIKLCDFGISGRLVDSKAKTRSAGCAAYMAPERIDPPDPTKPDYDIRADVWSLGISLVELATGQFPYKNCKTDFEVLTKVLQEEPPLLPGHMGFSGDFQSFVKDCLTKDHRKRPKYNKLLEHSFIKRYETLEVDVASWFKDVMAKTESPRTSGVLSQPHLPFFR

[25] = test system: A2780; assay: In vivo inhibition of PLK1 in human A2780 cells xenografted in nu/nu mouse assessed as decreased TCTP phosphorylation on Ser46 at 60 mg/kg, po administered for 2 hrs by Western blotting analysis; assay type: functional, organism-based
[26] = Half-life in Sprague-Dawley rat at 10 mg/kg, iv by LC-MS analysis; assay type: ADME, organism-based; conditions: in vivo
[27] = target: Ephrin type-B receptor 3 (Homo sapiens) (UniProt P54753); assay: Inhibition of N-terminal His6-tagged recombinant human EphB3 (599 to 920 residues) expressed in baculovirus infected Sf21 cells assessed as residual activity at 1 uM relative to control
Ephrin type-B receptor 3 (Homo sapiens), sequence (P54753 whole entry, the tested form may be a part): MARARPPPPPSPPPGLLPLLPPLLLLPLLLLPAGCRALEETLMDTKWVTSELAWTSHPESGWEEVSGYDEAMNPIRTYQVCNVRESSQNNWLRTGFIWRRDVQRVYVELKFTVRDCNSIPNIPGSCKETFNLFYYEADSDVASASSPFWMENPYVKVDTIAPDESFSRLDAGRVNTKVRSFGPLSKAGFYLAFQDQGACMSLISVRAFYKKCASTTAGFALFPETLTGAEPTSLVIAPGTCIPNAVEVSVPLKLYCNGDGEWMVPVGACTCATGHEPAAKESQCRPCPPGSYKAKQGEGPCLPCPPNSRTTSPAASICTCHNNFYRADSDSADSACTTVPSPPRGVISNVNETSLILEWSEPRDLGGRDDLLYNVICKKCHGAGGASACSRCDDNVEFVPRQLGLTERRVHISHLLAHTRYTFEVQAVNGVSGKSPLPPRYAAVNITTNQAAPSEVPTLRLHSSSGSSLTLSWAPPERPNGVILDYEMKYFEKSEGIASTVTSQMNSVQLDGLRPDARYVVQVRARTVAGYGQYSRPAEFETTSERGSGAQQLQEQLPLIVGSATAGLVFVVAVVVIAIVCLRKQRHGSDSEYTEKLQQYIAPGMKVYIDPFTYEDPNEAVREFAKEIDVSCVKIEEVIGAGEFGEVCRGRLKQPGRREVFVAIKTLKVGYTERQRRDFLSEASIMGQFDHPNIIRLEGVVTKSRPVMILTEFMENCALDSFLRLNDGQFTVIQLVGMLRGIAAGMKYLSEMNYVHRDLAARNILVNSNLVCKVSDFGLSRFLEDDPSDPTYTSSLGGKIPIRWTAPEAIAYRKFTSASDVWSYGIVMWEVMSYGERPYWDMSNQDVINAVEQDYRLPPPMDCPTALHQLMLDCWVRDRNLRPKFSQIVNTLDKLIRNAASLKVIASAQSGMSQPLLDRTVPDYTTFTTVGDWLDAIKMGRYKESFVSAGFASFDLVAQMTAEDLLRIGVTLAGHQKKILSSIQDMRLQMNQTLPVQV

[28] = test system: HCC70; assay: Antiproliferative activity against human HCC70 cells assessed as inhibition of cell growth incubated for 72 hrs by cell-titer glo assay; assay type: functional, cell-based; conditions: HCC70, 72 h; in short: as §3
[29] = test system: U-937; assay: Antiproliferative activity against human U-937 cells assessed as inhibition of cell growth incubated for 72 hrs by cell-titer glo assay; assay type: functional, cell-based; conditions: U-937, 72 h

Work on CN1CCN(c2ccc(OC(F)(F)F)c(Nc3ncc4c(n3)-c3c(c(C(N)=O)nn3CCO)CC4)c2)CC1 [ONVANSERTIB] yielded an IC50 [1] of 56 nM, a Cmax [2] of 1900 nM and an Activity [3] of 90%. It also gave an Activity [4] of 96%, an IC50 [5] of 73 nM and an IC50 [6] of 78 nM. The IC50 [7] was 515 nM, the half-life [8] was 4.6 h and the Activity [9] was “Toxic”. For the same compound, the Activity [10] was “Active”, the Activity [11] was “Dose-Dependent Effect” and the IC50 [12] was 83 nM. The IC50 [13] was 429 nM, the IC50 [14] was 32 nM and the Activity [15] was 43%. It also gave a Cmax [16] of 1700 nM, an IC50 [17] of 55 nM and an Activity [18] of 39%. It also gave an IC50 [19] of 2420 nM, an IC50 [20] of 60 nM and an IC50 [21] of 354 nM. It also gave an IC50 [22] of 87 nM, an Activity [23] of 73% and an Activity [24] of 80%. The inhibition [25] was “Active”, the half-life [26] was 2.7 h and the Activity [27] was 87%. It also gave an IC50 [28] of 279 nM and an IC50 [29] of 41 nM.
